Measurements collected from several papers.
Protocols differ between the studies behind these lines.
Organism: Staphylococcus aureus
Effect on: microbial growth

SMILES	method	strain	time	setting	MIC
CC(C)Oc1c(NC(=O)c2ccc(NC(=O)[C@H](CC(N)=O)NC(=O)c3ccc(NC(=O)c4ccc([N+](=O)[O-])c5cccnc45)cc3)cc2)ccc(C(=O)Nc2ccc(C(=O)O)cc2)c1O	–	ATCC29213	–	–	> 64 µg/mL
C=C(C/C=C(\C)CCC=C(C)C)CCC(C)(C)/C=C/CC/C(C)=C\CO[C@H](COP(=O)(O)O[C@H]1O[C@H](C(N)=O)[C@@](C)(O)[C@H](OC(N)=O)[C@H]1O[C@@H]1O[C@H](CO[C@@H]2O[C@H](CO)[C@@H](O)[C@H](O)[C@H]2O)[C@@H](O[C@@H]2O[C@H](C)[C@@H](O[C@@H]3O[C@H](C(=O)NC4=C(O)CCC4=O)[C@H](O)[C@H](O)[C@H]3O)[C@H](O)[C@H]2NC(C)=O)[C@H](O)[C@H]1NC(C)=O)C(=O)O	broth dilution	–	18 h	–	< 0.75 µg/mL
CC1=NN(CNc2ccccc2[N+](=O)[O-])C(=O)C1=NNn1c(-c2ccccc2)nc2ccccc2c1=O	broth dilution	–	24 h	–	50.4 µM
CCCCCCCCCC(=O)Oc1c(C)c(O)c(C(=O)/C=C/c2ccccc2)c(OC)c1C	broth dilution	ATCC25923	–	–	> 5000 µg/mL
O=[N+]([O-])c1ccc(O)c2ncccc12	broth dilution	ATCC29213	–	–	2 µg/mL
CC(=O)Nc1ccc(C(=O)Nc2ccc(C(=O)N[C@@H](CC(N)=O)C(=O)Nc3ccc(C(=O)Nc4ccc(C(=O)Nc5ccc(C(=O)O)cc5)c(O)c4OC(C)C)cc3)cc2)cc1	–	ATCC29213	–	–	64 µg/mL
COc1cccc(NCc2ccc(Oc3ccccn3)cc2)c1	–	–	–	–	1.6 µg/mL
Cc1cc(C)cc(NC(=O)Nc2ccc(N3CCCCC3)cc2)c1	–	–	–	–	> 128 µg/mL
CS(=O)(=O)CCNCc1ccc(-c2ccc3ncnc(Nc4ccc(OCc5cccc(F)c5)c(Cl)c4)c3c2)o1	–	NCTC8325	–	–	> 30 µM
Clc1ccc(-c2nc3ccccc3[nH]2)cc1	broth dilution	ATCC29213 MSSA	–	–	64 µg/mL
O=C(O)CN1C(=O)/C(=C/c2ccc(-c3ccc(N(c4ccccc4)c4ccccc4)cc3)c3ccccc23)SC1=S	broth dilution	ATCC25923	–	–	1000 µg/mL
O=C(O)c1cccc2ccccc12	–	–	–	–	> 128 µg/mL
Clc1ccc(-c2nc3ccccc3n2Cc2ccccc2)cc1	broth dilution	ATCC29213 MSSA	–	–	64 µg/mL
C/C=C(\C)c1cc(OC(=O)c2c(C)c(Cl)c(O)c(Cl)c2O)c(C)c(O)c1C(=O)O	broth dilution	6917	–	–	> 64 µg/mL
O=C1NC(=S)S/C1=C\c1ccc(-c2ccc(N(c3ccccc3)c3ccccc3)cc2)cc1	broth dilution	ATCC6538	–	–	500 µg/mL
CC[C@H](CO)Nc1nc(NCc2ccccc2)c2ncn(C(C)C)c2n1	–	NCTC8325	–	–	> 30 µM
CN(C)c1ccc(-c2ccc3cc4c(c(O)c3c2)C(=O)C2=C(O)[C@]3(O)C(=O)C(C(N)=O)=C(O)[C@@H](N(C)C)[C@@H]3C[C@@H]2C4)cc1	broth dilution	ATCC29213	–	–	32 µg/mL
CC1(C)S[C@@H]2[C@H](NC(=O)[C@H](N)c3ccccc3)C(=O)N2[C@H]1C(=O)O	broth dilution	CCARM3090	–	–	16 µg/mL
CC(=O)Nc1nc(C)c(-c2ccc(Cl)c(S(=O)(=O)NCCO)c2)s1	–	NCTC8325	–	–	> 30 µM
CN[C@H](CC(C)C)C(=O)N[C@H]1C(=O)N[C@@H](CC(N)=O)C(=O)N[C@H]2C(=O)N[C@H]3C(=O)N[C@H](C(=O)N[C@H](C(=O)O)c4cc(O)cc(O)c4-c4cc3ccc4O)[C@H](O)c3ccc(c(Cl)c3)Oc3cc2cc(c3O[C@@H]2O[C@H](CO)[C@@H](O)[C@H](O)[C@H]2O[C@H]2C[C@](C)(N)[C@H](O)[C@H](C)O2)Oc2ccc(cc2Cl)[C@H]1O	broth dilution	16162	–	–	0.5 µg/mL

SMILES	method	strain	time	setting	MIC
C[C@@H](O)[C@H]1C(=O)N2C(C(=O)O)=C(SCCN=CN)C[C@H]12	–	MRSA	–	–	32 µg/mL
CCS(=O)(=O)c1cccc(-c2cc(C(=O)NC3CCN(C)CC3)c(C)c3[nH]c4ncc(C)cc4c23)c1	–	NCTC8325	–	–	> 30 µM
C/C=C(\C)c1cc(O)c(C)c(OC(=O)c2c(C)c(Cl)c(O)c(Cl)c2O)c1	broth dilution	16339	–	–	8 µg/mL
Cn1cc(NC(=O)C(CC(N)=O)NC(=O)c2ccc(NC(=O)c3ccc(C#N)cc3)cc2)cc1-c1nc2ccc(C(=O)Nc3ccc(C(=O)O)cc3)c(O)c2[nH]1 (stereo not shown)	–	ATCC29213	–	–	> 64 µg/mL
COc1cccc(OC)c1C(=O)N[C@@H]1C(=O)N2[C@@H]1SC(C)(C)[C@@H]2C(=O)O	broth dilution	ATCCBAA44	–	–	1020 µg/mL
Cc1ccc(NC(=O)Nc2ccc3c(c2)OC(F)(F)O3)cc1	–	NCTC8325	–	–	> 100 µM
Clc1ccc(NCc2ccc(Oc3ccccn3)cc2)cc1	–	–	–	–	> 3.1 µg/mL
CC(C)Oc1c(NC(=O)c2ccc(NC(=O)[C@H](CC(N)=O)NC(=O)c3ccc(NC(=O)c4cccc([N+](=O)[O-])c4)cc3)cc2)ccc(C(=O)Nc2ccc(C(=O)O)cc2)c1O	–	ATCC29213	–	–	> 64 µg/mL
O=C(Nc1ccc(F)c(F)c1)c1cc(Cl)ccc1O	broth dilution	ATCC29213	–	–	0.44 µg/mL
CN(C)[C@@H]1C(O)=C(C(N)=O)C(=O)[C@@]2(O)C(O)=C3C(=O)c4c(O)cccc4[C@@](C)(O)[C@H]3C[C@@H]12	broth dilution	25923	–	–	0.15 µM
COc1cccc(-c2nc3ccccc3[nH]2)c1	broth dilution	ATCC29213 MSSA	–	–	256 µg/mL
Cc1nc(N)sc1-c1ccnc(Nc2ccc(N3CCOCC3)cc2)n1	–	NCTC8325	–	–	> 30 µM
O=C(O)c1cn(C2CC2)c2cc(N3CCNCC3)c(F)cc2c1=O	broth dilution	ATCC43300	–	–	0.24 µg/mL
C/C=C(\C)c1cc(OC(=O)c2c(O)c(C)c(O)c(Cl)c2/C(C)=C/C)c(C)c(O)c1C(=O)O	broth dilution	745524	–	–	32 µg/mL
Oc1cccc(-c2nc3ccccc3[nH]2)c1	broth dilution	ATCC29213 MSSA	–	–	64 µg/mL
CNC(=O)c1ccccc1Sc1ccc2c(/C=C/c3ccccn3)n[nH]c2c1	–	NCTC8325	–	–	> 30 µM
COc1cc(Cc2cnc(N)nc2N)cc(OC)c1OC	broth dilution	–	24 h	–	2 µg/mL
CC[C@H]1OC(=O)[C@H](C)[C@@H](O[C@H]2C[C@@](C)(OC)[C@@H](O)[C@H](C)O2)[C@H](C)[C@@H](O[C@@H]2O[C@H](C)C[C@H](N(C)C)[C@H]2O)[C@](C)(O)C[C@@H](C)C(=O)[C@H](C)[C@@H](O)[C@]1(C)O	–	129	–	clinical isolate	> 100 µM
O=C1NC(=S)S/C1=C\c1c2ccccc2c(-c2ccc(N(c3ccccc3)c3ccccc3)cc2)c2ccccc12	broth dilution	ATCC25923	–	–	> 1000 µg/mL
COCCCNC(=N)c1ccc(NC(=O)c2ccc(C(=O)Nc3ccc(C(=N)NCCCOC)cc3)cc2)cc1	–	–	–	–	4 µg/mL

SMILES	method	strain	time	setting	MIC
Cc1ccc(C)n1-c1ccc(-c2nnc(-c3ccccc3[N+](=O)[O-])[nH]2)cc1	broth dilution	ATCC11632	18 h	–	8 µg/mL
Cc1ccc2nc(-c3ccc(Cl)cc3Cl)[nH]c2c1	broth dilution	ATCC29213 MSSA	–	–	64 µg/mL
O=C(O)CN1C(=O)/C(=C/c2c3ccccc3c(-c3ccc(N(c4ccccc4)c4ccccc4)cc3)c3ccccc23)SC1=S	broth dilution	ATCC25923	–	–	> 1000 µg/mL
CN1CCN=C1c1ccc(NC(=O)c2ccc(C(=O)Nc3ccc(C4=NCCN4C)cc3)cc2)cc1	–	–	–	–	8 µg/mL
CCCCCCC#Cc1cncc(-c2nnc(SCc3ccc(Cl)cc3)n2C2CC2)c1	–	MRSA	–	drug-resistant strain	≥ 20 µg/mL
COc1c(C)c(OCc2ccccc2)c(C)c(O)c1C(=O)/C=C/c1ccccc1	broth dilution	ATCC25923	–	–	5000 µg/mL
CC(C)Oc1c(NC(=O)c2ccc(NC(=O)[C@H](CC(N)=O)NC(=O)c3ccc(NC(=O)c4ccc(C#N)c(F)c4)cc3)cc2)ccc(C(=O)Nc2ccc(C(=O)O)cc2)c1O	–	ATCC29213	–	–	2 µg/mL
O=C(c1ccc(/C=C/c2n[nH]c3ccccc23)cc1)N1CCNCC1	–	NCTC8325	–	–	> 30 µM
CC1(C)S[C@@H]2[C@H](NC(=O)[C@H](N)c3ccccc3)C(=O)N2[C@H]1C(=O)O	broth dilution	ATCCBAA44	–	–	16 µg/mL
CC(C)COc1c(NC(=O)c2ccc(NC(=O)[C@H](CC(N)=O)NC(=O)c3ccc(NC(=O)c4ccc(C#N)cc4)cc3)cc2)ccc(C(=O)Nc2ccc(C(=O)O)cc2)c1O	–	ATCC29213	–	–	0.25 µg/mL
Cc1ccc2nc(-c3ccc4c(c3)OCO4)[nH]c2c1	broth dilution	ATCC29213 MSSA	–	–	256 µg/mL
CC1(C)S[C@@H]2[C@H](NC(=O)COc3ccccc3)C(=O)N2[C@H]1C(=O)O	broth dilution	MRSA	18 h	clinical isolate	> 128 µg/mL
O=C(CCCCCCCC[P+](c1ccccc1)(c1ccccc1)c1ccccc1)Nc1ccc(O)c(O)c1.[Br-]	broth dilution	ATCC43300 MRSA	18 h	–	> 32 µg/mL
Cc1ccc2nc(-c3c4ccccc4cc4ccccc34)[nH]c2c1	broth dilution	ATCC29213 MSSA	–	–	64 µg/mL
CC(=O)NC[C@H]1CN(c2ccc(N3CCOCC3)c(F)c2)C(=O)O1	broth dilution	MRSA NRS382 USA100	–	drug-resistant strain	2 µg/mL
CC1=NN(CNc2ccc(Cl)cc2)C(=O)C1=NNn1c(-c2ccccc2)nc2ccccc2c1=O	broth dilution	–	24 h	–	51.5 µM
Cc1ccc2nc(-c3ccccc3O)[nH]c2c1	broth dilution	ATCC29213 MSSA	–	–	128 µg/mL
Cc1cc(C)n(C(=O)c2ccc(-n3c(C)ccc3C)cc2)n1	broth dilution	ATCC11632	18 h	–	125 µg/mL
